# Compounds with a hit are over-represented: about 4.8% of the library has one in this group of screens.
# ERa SRC1 pot: enhances coactivator binding to human estrogen receptor alpha; coactivator binding (% of control), % at 25.6 µM; TR-FRET ERalpha-LBD/SRC-Cy5 coactivator binding, 2 h; 100 = basal binding, no effect; P03372; 86,000 tested, 1.3% active; in the data active means activity above about 200%;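 further: binding measured in presence of low estradiol as agonist stimulus; 0% = peptide alone without receptor and 100% = receptor with peptide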
# ERa coact inh: ER-alpha (human) coactivator binding inhibition; P03372; TR-FRET ER-alpha LBD / SRC-1 peptide, estradiol-bound; inhibition, % at 25.6 µM; 86,000 tested, 1.7% active; AID 629; in the data active means inhibition above about 50%;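 further: 0% = receptor plus peptide control and 100% = peptide only without receptor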
# SF1 activator: activates the human nuclear receptor SF-1; Q13285; CHO-K1 Gal4-SF-1 LBD luciferase reporter; % increase over DMSO SF-1-specific signal; activation, % at 10 µM; 65,000 tested, 1.9% active; AID 522;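 active means activation above the mean activation of all tested compounds plus 3 SD, cut at about 50% in these data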
#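 Test system: CHO-K1 cells with Gal4–hSF-1 LBD chimera plus Gal4-driven luciferase; Input: 4,000 cells/well; Compound: 10 µM only; Times: 20 h compound treatment, 37 °C; Measured by: steady-glow luciferase luminescence, read after 15 min reagent incubation; Measure: percent activation versus DMSO; Control set: DMSO and mock-transfected background; Replicates: one test per compound.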
# ERb coact inh: blocks coactivator binding to human estrogen receptor beta. Q92731. TR-FRET ER-beta LBD / SRC1-Cy5 peptide binding; receptor agonist-loaded with 1 µM estradiol. inhibition, % at 25.6 µM. 86,000 tested, 1.3% active. AID 633;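 active means compounds whose percent inhibition of the receptor-coactivator binding signal exceeds about 50% in the single-dose screen, limit read from the data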;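 further: 0% = receptor plus peptide wells without compound and 100% = peptide-only wells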
# RORa activator: RORA (human) activation | 65,000 tested, 1.5% active | CHO-K1 Gal4-RORA LBD luciferase reporter, luminescence; percent increase over mock-subtracted basal signal | P35398 | activation, % at 10 µM;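 active means activation above the mean of all tested compounds plus 3 SD, cut at about 49% in these data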;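 further: 0% = DMSO-treated RORA cells and 100% = added signal equal to DMSO minus mock-transfected cells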
# Pyk2 oligo antag: blocks oligomerization of human Pyk2 in cells; Q293 cells, Pyk2 FERM NanoBiT luminescence; stronger effect = lower value; 99,000 tested, 0.83% active; z-score (the deposit names both 25 µM and 10 µM);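 active means Z-score of -3 or lower, scaled per plate to the spread of control and sample wells; inactive means z-score above -3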;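 further: negative z-score means lost luminescence so less FERM oligomerization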
# Target sequence (Q14289 whole entry, looked up): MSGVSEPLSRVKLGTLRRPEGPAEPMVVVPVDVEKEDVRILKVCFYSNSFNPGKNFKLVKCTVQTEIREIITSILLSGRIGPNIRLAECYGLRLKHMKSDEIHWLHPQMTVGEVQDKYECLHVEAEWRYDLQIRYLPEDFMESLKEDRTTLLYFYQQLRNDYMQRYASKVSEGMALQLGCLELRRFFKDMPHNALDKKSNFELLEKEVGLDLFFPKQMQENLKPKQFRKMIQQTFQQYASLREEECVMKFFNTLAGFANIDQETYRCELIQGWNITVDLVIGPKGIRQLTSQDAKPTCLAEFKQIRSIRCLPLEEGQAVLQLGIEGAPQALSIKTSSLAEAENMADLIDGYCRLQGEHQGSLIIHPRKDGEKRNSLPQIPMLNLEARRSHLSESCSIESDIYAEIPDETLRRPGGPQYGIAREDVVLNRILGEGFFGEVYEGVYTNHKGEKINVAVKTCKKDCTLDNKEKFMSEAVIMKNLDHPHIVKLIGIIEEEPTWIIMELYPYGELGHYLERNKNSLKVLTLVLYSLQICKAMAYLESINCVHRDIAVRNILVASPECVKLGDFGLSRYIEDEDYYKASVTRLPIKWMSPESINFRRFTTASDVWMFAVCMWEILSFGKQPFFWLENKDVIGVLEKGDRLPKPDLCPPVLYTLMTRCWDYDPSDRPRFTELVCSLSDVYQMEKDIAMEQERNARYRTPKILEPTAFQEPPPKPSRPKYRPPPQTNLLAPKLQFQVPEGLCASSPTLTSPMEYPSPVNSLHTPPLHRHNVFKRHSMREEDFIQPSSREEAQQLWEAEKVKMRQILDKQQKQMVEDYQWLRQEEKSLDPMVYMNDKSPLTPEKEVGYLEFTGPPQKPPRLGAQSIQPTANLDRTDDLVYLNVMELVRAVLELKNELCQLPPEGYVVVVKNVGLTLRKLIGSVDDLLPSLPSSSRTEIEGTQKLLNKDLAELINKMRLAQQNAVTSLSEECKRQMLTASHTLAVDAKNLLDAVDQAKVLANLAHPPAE
# * = called active by the depositor; nt = not tested or not shown; [ ] = remark or other dose.
SMILES,ERa SRC1 pot,ERa coact inh,SF1 activator,ERb coact inh,RORa activator,Pyk2 oligo antag
Cc1noc(C(=O)Nc2sc3c(c2C#N)CCC3)c1Cl,70,11,48,20,52*,nt
COc1cccc(-c2nc(-c3ccc4c(c3)-c3ccccc3S4(=O)=O)c(-c3ccccc3)[nH]2)c1OC,168,1,nt,11,nt,-0.62
O=C(Nc1ccc(Cl)cc1)c1ccc2c(c1)OCO2,112,5,31,0,9,0.08
CCCCN(NC(C)=O)c1nc(Cl)nc(NC(C)C)n1,98,-2,nt,-1,nt,1.6
O=c1nc2scc(-c3ccccc3)n2c2ccccc12,108,14,-12,-2,-1,1
CC(=O)Nc1c(O)nc(SCC(=O)Nc2ccc(C(C)=O)cc2)[nH]c1=O,86,6,50*,2,58*,0.66
CCn1nc(C)cc1-c1n[nH]c(=S)n1N,nt,nt,nt,nt,nt,-0.34
COCCn1nnnc1C(c1cccs1)N1CCN(c2nc3ccccc3s2)CC1 (configuration not stated),108,3,4,-7,-15,-3.4*
O=C(Nc1ccon1)c1cc2c(s1)CCCC2,105,25,38,26,42,0.35
Cc1cccc(N2C(=O)CN=C2Nc2nc(C)cc(C)n2)c1,102,-7,nt,-5,nt,-0.14
CN(C(=O)c1ccco1)c1nc2c(s1)CCCC2,97,-10,nt,-5,nt,0.83
COc1cc(C2Nc3cccc4cccc(c34)N2)cc(OC)c1O,46,54*[fluorescence artefact?],14,82*[fluorescence artefact?],-10,-1.3
CCCCc1ccc(NC(=O)C2CCCO2)cc1 (configuration not stated),107,5,33,3,76*,-0.95
CCc1cc2cc(C(=O)Nc3ccccc3F)sc2s1,152,-25,16,-1,17,0.28
Cc1[nH]c2ccccc2c1C1C(c2ccccc2)=NN=C(C(C)C)N1O (configuration not stated),92,3,nt,-3,nt,-3.6*
c1csc(CSc2nnc3sc4ccccc4n23)c1,nt,nt,40,nt,51*,-0.4
O=C(c1cccc2ccccc12)N1CCC(N2CCN(c3ccccc3)CC2)CC1,nt,nt,-3,nt,-6,2
Cc1oc(-c2ccc(Cl)cc2)cc1-c1nn2c(-c3ccoc3C)nnc2s1,59,79*,8,64*[fluorescence artefact?],2,0.49
COc1ccc(NC(=O)C2CC(=O)OC23CCOC(C)(C)C3)cc1 (configuration not stated),96,-1,nt,6,nt,0
Cc1cc(NC(=O)CSc2ncnc3sc4c(c23)CCC(C)C4)no1 (configuration not stated),375*[fluorescence artefact?],22,1,24,-4,nt
Cc1cccc(C)c1OCCn1nc(C(=O)O)c2ccccc2c1=O,97,4,nt,4,nt,-0.31
Cc1cc(C)c2nc(N3CCC(C(=O)N4CCCC4)CC3)sc2c1,116,6,-1,-6,6,-0.25
O=C(Nc1ccc(N2CCOCC2)cc1)C1CCCN(S(=O)(=O)c2cccc(C(F)(F)F)c2)C1 (configuration not stated),104,-4,-9,85*[fluorescence artefact?],16,0.11
Cn1nc(C(F)(F)F)c(C#N)c1N1CCN(c2cccc(C(F)(F)F)c2)CC1,111,-8,nt,-5,nt,0.96
COc1cccc(CN(C(=O)c2cc3ccccc3oc2=O)C2CC2)c1,110,1,17,17,52*,-0.56
SMILES,ERa SRC1 pot,ERa coact inh,SF1 activator,ERb coact inh,RORa activator,Pyk2 oligo antag
COc1ccc(N/C(C)=C2/C(=O)C(=O)N(CCO)C2c2ccc(Br)cc2)cc1 (configuration not stated),97,4,4,6,9,-0.38
COc1ccc(NC(=O)N2CCc3ccccc32)cc1,105,-7,nt,4,nt,-0.26
COc1cccc2cc(-c3nnc(SCC(=O)NCc4ccccc4)n3C)oc12,100,-8,-5,-5,1,-0.52
COc1cc2cc(C(c3nnnn3C(C)(C)C)N3CCc4ccccc43)c(=O)[nH]c2cc1OC (configuration not stated),98,-7,17,0,13,0.27
CCOC(=O)N1CCC(N2CC34C=CC(O3)C(C(=O)O)C4C2=O)CC1 (configuration not stated),123,-4,-4,-12,-12,nt
COC(=O)c1ccc(-c2nc3ccc(C)cc3o2)cc1,138,7,46,3,68*,-0.28
O=C(Cn1cnc2ccccc21)NC(c1ccccc1)c1ccccc1,97,-2,nt,-3,nt,-0.17
CCCn1c(C)cc(C(=O)CN2C(=O)c3ccccc3C2=O)c1C,106,-6,65*,-7,55*,nt
Cc1ccc(-c2nnc(-c3ccc(NC(=O)c4ccco4)cc3)o2)cc1,455*,22,2,12,1,0.71
O=C1Cc2ccccc2C(=O)N1Cc1ccccc1,98,4,nt,-11,nt,-2.2
Clc1ccc2[nH]cc(-c3nnnn3-c3ccc4ccccc4c3)c2c1,nt,nt,nt,nt,nt,-3.2*
O=C1CC(N2CCN(c3ccc(C(=O)c4ccc(F)cc4)cc3)CC2)C(=O)N1 (configuration not stated),221*,-4,18,5,14,0.25
CN1CCN(C2=C(Cl)C(=O)C(c3cnc(N4CCCCC4)s3)=C(Cl)C2=O)CC1,57,46,nt,72*[fluorescence artefact?],nt,0.49
O=C(Nc1ccccc1)c1cc2ccccc2o1,84,4,nt,2,nt,0.79
COc1ccc(-c2csc(NC(=O)c3cc(C)on3)c2C#N)cc1OC,264*,-1,5,-5,24,-1.6
COc1ccc(N2CCN(C(c3ccccc3)c3nnnn3Cc3ccc(F)cc3)CC2)cc1 (configuration not stated),105,-8,-8,1,34,-2.4
Cc1ccc(S(=O)(=O)c2nc(-c3ccc(F)cc3)oc2SCC(=O)NCC2CCCO2)cc1 (configuration not stated),310*[fluorescence artefact?],39,-8,15,-9,0.37
O=C(Nc1ccccc1)N1CCC(c2ccccc2)C1 (configuration not stated),123,4,68*,1,44,0.34
CC(NC(=O)c1cccnc1)C(c1cccs1)N1CCN(C)CC1 (configuration not stated),103,-6,-5,-3,0,nt
COc1ccc(OC(=O)c2cccc([N+](=O)[O-])c2)c(C(=O)/C=C/c2cccs2)c1,110,5,nt,6,nt,-0.29
O=C(Cc1cccs1)Nc1nnc(Cc2ccccc2)s1,36,96*[fluorescence artefact?],nt,91*,nt,-0.69
COC(=O)c1ccc(Cl)c(-c2ccc(/C=N/NC(=O)Nc3ccccc3)o2)c1,nt,nt,nt,nt,nt,-3.2*
COc1cc(/C=C2\SC(=S)N(Nc3ncc(C(F)(F)F)cc3Cl)C2=O)ccc1O,nt,nt,nt,nt,nt,-3.1*
O=C(c1ccc(Cl)c(S(=O)(=O)NCc2ccco2)c1)N1CCN(c2ccc(F)cc2)CC1,120,15,nt,-8,nt,0.01
CC(NC(=O)Nn1cnnc1)(C(F)(F)F)C(F)(F)F,104,-1,nt,-10,nt,0
N#CCc1nnc2n1-c1ccccc1CCC2,91,-3,5,-6,-13,1.1
Cc1nnc2sc(-c3cccc(NC(=O)c4ccc(-c5cccc(Cl)c5)o4)c3)nn12,180,14,-11,2,22,nt
CC(C)c1nc2sc3c(NCc4ccco4)ncnc3c2c2c1COC(C)(C)C2,138,54*[fluorescence artefact?],7,41,3,-2
